The record followed here is ChEMBL document CHEMBL2034927, “Design, synthesis, anti-HIV evaluation and molecular modeling of piperidine-linked amino-triazine derivatives as potent non-nucleoside reverse transcriptase inhibitors” (Bioorg Med Chem, 2012).

The nature of data set [1]: Cytotoxicity against human MT4 cells after 5 days by MTT assay. In kind it is cell-based. The procedure, abridged: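 MT-4 cells at 6 × 10⁵ cells/mL were mock-infected with culture medium and exposed to serial fivefold dilutions of compound. After 5 days, viability was measured by MTT reduction at 540 and 690 nm, using the median OD of three wells. CC50 is the concentration reducing OD540 of the mock-infected control by 50%.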

Data set [2] is described as follows: Selectivity index, ratio of CC50 for human MT4 cells to EC50 for wild type HIV1 3B. In kind it is toxicity, cell-based. The conditions noted are these: read-out: Ratio CC50/EC50. The procedure, abridged:
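HIV-1 IIIB stock at 100–300 CCID50 was added to MT-4 cells at 6 × 10⁵ cells/mL, with serial fivefold compound dilutions and mock-infected wells run in parallel. Viability was read by MTT at 540 and 690 nm after 5 days, using the median OD of three wells. EC50 is 50% protection from HIV-induced cytotoxicity, and CC50 is a 50% reduction of mock-infected OD540. SI is CC50/EC50.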

Data set [3] has as its system Human immunodeficiency virus 2. The data set is described as follows: Antiviral activity against HIV2 ROD infected in human MT4 cells assessed as inhibition of virus-induced cytopathic effect after 5 days by MTT assay. In kind it is functional, organism-based. The conditions noted are these: Human immunodeficiency virus 2, ISOLATE ROD, MT4, 120 h. A digest of the protocol:
(§1)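 MT-4 cells spun 5 min at 1000 rpm, resuspended at 6 × 10⁵ cells/mL, then infected with HIV-1 IIIB or HIV-2 ROD at 100–300 CCID50. Test compounds were added as serial fivefold dilutions. After 5 days, viability was read by MTT reduction at 540 and 690 nm, using the median OD of three wells. EC50 is the concentration giving 50% protection against virus-induced cytotoxicity.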

Data set [4] relates to Human immunodeficiency virus 1. The experiment in a line: Antiviral activity against HIV1 RES056 harboring reverse transcriptase K103N/Y181C mutant infected in human MT4 cells assessed as inhibition of virus-induced cytopathic effect after 5 days by MTT assay. In kind it is functional, organism-based. The conditions noted are these: Human immunodeficiency virus 1, RES056, MT4, 120 h. A digest of the protocol:
(§2)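 MT-4 cells at 6 × 10⁵ cells/mL were infected with the double mutant HIV-1 RES056 (K103N+Y181C), with serial fivefold compound dilutions. After 5 days, viability was read by MTT at 540 and 690 nm, using the median OD of three wells. EC50 is 50% protection against virus-induced cytotoxicity, and CC50 is a 50% drop in OD540 of mock-infected cells. Fold resistance is the RES056 EC50 divided by the IIIB EC50.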
In general terms: Damage to the host cells serves as the signal in cytopathic effect assays.

For data set [5], the system named is Human immunodeficiency virus 1. The data set is described as follows: Antiviral activity against HIV1 3B infected in human MT4 cells assessed as inhibition of virus-induced cytopathic effect after 5 days by MTT assay. In kind it is functional, organism-based. The following applies: Human immunodeficiency virus 1, 3B, MT4, 120 h. The procedure, abridged: as §1

In data set [6] the test system is Human immunodeficiency virus 1. The data set is described as follows: Fold resistance, ratio of EC50 for HIV1 RES056 harboring reverse transcriptase K103N/Y181C RT mutant to EC50 for wild type HIV1 3B. The data set is classed as functional. The procedure, abridged: as §2
The nature of data set [7]: Selectivity index, ratio of CC50 for human MT4 cells to EC50 for HIV1 RES056 harboring reverse transcriptase K103N/Y181C RT mutant. The data set is classed as toxicity, cell-based. The following applies: read-out: Ratio CC50/EC50.

A word on the CC50: it is the concentration giving 50% cytotoxicity. Low values mean harm at low concentration, high ones better tolerance by the cells. For orientation: EC50 means the concentration that produces a half-maximal response. `Cc1cc(C)c(Nc2nc(N)nc(NC3CCN(Cc4ccncc4)CC3)n2)c(C)c1` displayed a CC50 at 120 h in data set [1] of 20.1 µM. Besides, the values for the selectivity ratio in data set [2] and in data set [7] were 4110 and 21, respectively. In addition, the EC50 in data set [3] is above 20.1 µM; in data set [4] it was 970 nM; in data set [5], 4.9 nM. The “Ratio EC50” value in data set [6] is given as 198.8.
